Bioassay records from PubChem.
A selection: hits, their analogues and other compounds. The true share with any hit is near 6.6%.
Her2 expr inh – Her2 kinase expression inhibition; 65,000 tested, 0.69% active; SKBR-3 HER2 protein level, AlphaScreen, 18-24 h; stronger effect = lower value; HER2 level % of control, % at 10 µM; P04626;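 active = HER2 level under 5% of the carrier-only control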;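 note: 100% = DMSO carrier and 0% = 500 nM PU-H71 HSP90 inhibitor; lower value means stronger loss of Her2 protein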
E coli WT exp – blocks growth of wild type E. coli BW25113; OD600 absorbance; growth inhibition, % at 100 µM; 98,000 tested, 0.15% active; AID 710;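 active = growth inhibition above about 50% at one test dose, limit read from the data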;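 note: growth measured after 20 h incubation at 37 °C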
PostGolgi ctrl – yeast control strain growth, post-Golgi counter-screen; efflux-deficient yeast background strain, growth absorbance A615, 16 h; inhibition, % at 10 µM; 98,000 tested, 5% active; AID 738
PostGolgi yeast – growth inhibition of a yeast mutant, post-Golgi transport screen; post-Golgi transport phenotypic cell assay; inhibition, % at 10 µM; 98,000 tested, 0.9% active; AID 739;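 note: yeast cells grown in 1536-well plates; yeast grown about 18 h at 30C before absorbance read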
tolC growth inh – blocks growth of E. coli BW25113 tolC mutant. OD615. growth inhibition, % at 10 µM (by protocol). 65,000 tested, 2.2% active;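 active = growth inhibition at or above a cutoff equal to the mean over every tested compound plus 3 SD, cut at about 60% in these data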;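 note: growth measured after 20 h incubation at 37 °C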
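Test system: E. coli BW25113 ΔtolC::kan bacteria; incubation: 37 °C, 20 h exposure; medium: LB broth supplemented with 50 µg/mL kanamycin; read-out basis: percent growth inhibition; signal: A615 absorbance measurement; compound: 10 µM final, single dose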
Active calls of the source: *. Cut-off read from the data, not from the text of the source, unless noted: active = inhibition above about 30%; inactive = the rest.

How did CCOc1ccc(-c2nc(N)nc(C)c2-c2ccc(OC)c(OC)c2)c(O)c1 do in these assays?
Her2 expr inh: 96; E coli WT exp: -3; PostGolgi ctrl: 16; PostGolgi yeast: 5; tolC growth inh: -8

Results for C=CCn1c(N)c(C(=O)Nc2ccccc2)c2nc3ccccc3nc21 ?
Her2 expr inh: 90; E coli WT exp: -13; PostGolgi ctrl: 37*; PostGolgi yeast: 10; tolC growth inh: 5

How did CC1(c2cnc(Nc3ccccc3)s2)CCC(=O)O1 (configuration not stated) do in these assays?
Her2 expr inh: 83; E coli WT exp: -3; PostGolgi ctrl: 39*; PostGolgi yeast: -5; tolC growth inh: 3

Results for CN(CC(=O)Nn1cnnc1)S(=O)(=O)c1ccc(Br)cc1 ?
E coli WT exp: -4; PostGolgi ctrl: 20; PostGolgi yeast: -1

Results for O=C(Oc1ccc(Cl)c2cccnc12)N1CCCCC1 ?
Her2 expr inh: 88; E coli WT exp: 2; PostGolgi ctrl: 7; PostGolgi yeast: -3; tolC growth inh: -10

What do the screens show for `COc1cccc(C(=O)Nc2ccccc2N2CCOCC2)c1`?
Her2 expr inh: 94; E coli WT exp: -5; PostGolgi ctrl: 9; PostGolgi yeast: -4; tolC growth inh: 9

What do the screens show for `O=C(COC(=O)CCC(=O)c1cccs1)Nc1cc(S(=O)(=O)N2CCOCC2)ccc1Cl`?
E coli WT exp: -6; PostGolgi ctrl: 4; PostGolgi yeast: -4

What do the screens show for `Cc1cc(/C=C2/NC(=O)NC2=O)c(C)n1-c1sc2c(c1C#N)CCCC2`?
E coli WT exp: 1; PostGolgi ctrl: 5; PostGolgi yeast: -19

Results for CCOc1ccc(N=c2scc(-c3ccccc3)n2CCO)cc1 ?
E coli WT exp: -12; PostGolgi ctrl: 3; PostGolgi yeast: -3

What do the screens show for `OC(CSc1ccccc1Cl)CN1CCN(c2ccc(F)cc2)CC1` (configuration not stated)?
E coli WT exp: 19; PostGolgi ctrl: 31*; PostGolgi yeast: 28

What do the screens show for `CN(C)c1nc(C(=O)Nc2ccccc2)nc(N(C)C)n1`?
Her2 expr inh: 98; E coli WT exp: -3; PostGolgi ctrl: 1; PostGolgi yeast: 5; tolC growth inh: 9

How did O=C(Nc1ccc(NC(=O)C2CC2)nc1)c1ccncc1 do in these assays?
Her2 expr inh: 82; E coli WT exp: 10; PostGolgi ctrl: 6; PostGolgi yeast: 8; tolC growth inh: -18

Results for CC/C(=N\NC(=O)c1ccncc1)C12CC3CC(CC(C3)C1)C2 ?
E coli WT exp: 4; PostGolgi ctrl: 2; PostGolgi yeast: 6

Results for CCOc1ccc(S(=O)(=O)Nc2cc(Cl)ccc2O)cc1 ?
E coli WT exp: 33; PostGolgi ctrl: 11; PostGolgi yeast: 17; tolC growth inh: 67*

What do the screens show for `O=C(CCSc1nnc(-c2ccncc2)o1)Nc1ccccc1Cl`?
E coli WT exp: 7; PostGolgi ctrl: 1; PostGolgi yeast: -4

How did CCN(CC)CCN=C1CCCc2ccccc2N1 do in these assays?
Her2 expr inh: 95; E coli WT exp: -5; PostGolgi ctrl: 11; PostGolgi yeast: -12; tolC growth inh: -8

How did COc1ccc(-c2nc3oc4cc(OC)ccc4c(=O)c3c(=O)n2Cc2ccco2)cc1 do in these assays?
Her2 expr inh: 71; E coli WT exp: -14; PostGolgi ctrl: 17; PostGolgi yeast: 6; tolC growth inh: 95*

How did COc1ccc(/C=N/NC(=O)Cc2csc(Nc3cccc(C(F)(F)F)c3)n2)cc1C do in these assays?
E coli WT exp: -11; PostGolgi ctrl: 20; PostGolgi yeast: 9

How did COc1ccc(-c2ccnc3nc(N4CCN(c5ccccc5)CC4)nn23)cc1 do in these assays?
E coli WT exp: -4; PostGolgi ctrl: 53*; PostGolgi yeast: -2

How did CC(=O)Nc1sc2c(c1C(c1cccs1)N1CCOCC1)CCCC2 (configuration not stated) do in these assays?
Her2 expr inh: 55; E coli WT exp: -6; PostGolgi ctrl: 42*; PostGolgi yeast: 3; tolC growth inh: -13

How did COc1cc(S(=O)(=O)n2ccc(C)n2)c(OC)cc1Cl do in these assays?
E coli WT exp: -3; PostGolgi ctrl: 34*; PostGolgi yeast: 3

Results for CCOC(=O)n1c(=O)n(Cc2ccc(Cl)cc2Cl)c2ccccc21 ?
E coli WT exp: -10; PostGolgi ctrl: 34*; PostGolgi yeast: -11

How did Cn1c(-c2ccc3c(c2)OCO3)cnc1N do in these assays?
Her2 expr inh: 44; E coli WT exp: -2; PostGolgi ctrl: -1; PostGolgi yeast: 18; tolC growth inh: 91*

What do the screens show for `CC(C)(CO)NCc1ccccc1OCC(=O)Nc1ccccc1`?
Her2 expr inh: 86; E coli WT exp: -7; PostGolgi ctrl: 32*; PostGolgi yeast: -7; tolC growth inh: -12
